According to ChEMBL document CHEMBL1131164, “Potent cyano and carboxamido side-chain analogues of 1', 1'-dimethyl-delta8-tetrahydrocannabinol” (J Med Chem, 1998):

Tests used:
Cannabinoid receptor 1 = Cannabinoid receptor 1 (Homo sapiens, UniProt P21554); test: Evaluated for its binding affinity towards Cannabinoid receptor 1 (CB1)
Mus musculus [1] = species on record: Mus musculus; test: Tested for the concentration for antinociception as measured by the tail-flick response (TF).; format: functional
Mus musculus [2] = species on record: Mus musculus; test: Tested for the concentration for the inhibition of spontaneous activity (SA).; format: functional
Mus musculus [3] = species on record: Mus musculus; test: Tested for the concentration that shows hypothermia as changes in rectal temperature (RT).; format: functional
Mus musculus [4] = test: The compound was tested for the concentration for the inhibition of spontaneous activity (SA) at a dose of 100 mg/kg.; format: functional
How it was run: (§1)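 Mice, single intravenous tail-vein dose in ethanol:emulphor:saline 1:1:18 at 0.1 mL/10 g. Several measures were taken in the same mouse. SA is % of control activity, and TF is %MPE with a 10-s maximum latency. Effect is expressed as percent of the Δ9-THC maximum (90% for SA, 100% for TF).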

Mus musculus [5] = species on record: Mus musculus; test: Tested for the concentration that shows ring immobility (RI).; format: functional
Mus musculus [6] = test: The compound was tested for the concentration for the inhibition of spontaneous activity (SA) at a dose of 30 mg/kg.; format: functional; how it was run: as §1
Mus musculus [7] = test: The compound was tested for the concentration for antinociception as measured by the tail-flick response (TF) at a dose of 30 mg/kg.; format: functional; how it was run: as §1
Mus musculus [8] = test: The compound was tested for the concentration that shows hypothermia as changes in rectal temperature (RT) at a dose of 30 mg/kg.; format: functional
How it was run: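 Mice, single intravenous tail-vein dose in ethanol:emulphor:saline 1:1:18 at 0.1 mL/10 g. Rectal temperature change (Δ°C) was measured in the same mouse as the other behavioural measures.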

Mus musculus [9] = test: The compound was tested for the concentration for antinociception as measured by the tail-flick response (TF) at a dose of 60 mg/kg.; format: functional; how it was run: as §1

Sequence of Cannabinoid receptor 1 (P21554 whole entry): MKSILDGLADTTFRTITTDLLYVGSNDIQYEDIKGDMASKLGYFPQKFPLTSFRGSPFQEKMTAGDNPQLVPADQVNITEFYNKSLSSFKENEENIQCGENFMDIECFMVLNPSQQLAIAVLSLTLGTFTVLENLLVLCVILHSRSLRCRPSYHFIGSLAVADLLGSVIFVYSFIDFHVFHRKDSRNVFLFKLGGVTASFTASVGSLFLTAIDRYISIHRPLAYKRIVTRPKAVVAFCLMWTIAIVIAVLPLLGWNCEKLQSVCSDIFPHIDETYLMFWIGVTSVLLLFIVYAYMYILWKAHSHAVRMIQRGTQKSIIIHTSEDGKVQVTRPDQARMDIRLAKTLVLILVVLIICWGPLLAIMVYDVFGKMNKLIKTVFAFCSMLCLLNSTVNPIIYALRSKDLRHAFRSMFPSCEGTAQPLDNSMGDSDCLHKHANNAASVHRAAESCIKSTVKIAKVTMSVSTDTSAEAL

Compound | Ki (Cannabinoid receptor 1) | ED50 (Mus musculus [1]) | ED50 (Mus musculus [2]) | ED50 (Mus musculus [3]) | inhibition in vivo at 100 mg/kg (Mus musculus [4]) | ED50 (Mus musculus [5]) | inhibition in vivo at 30 mg/kg (Mus musculus [6]) | inhibition in vivo at 30 mg/kg (Mus musculus [7]) | inhibition in vivo at 30 mg/kg (Mus musculus [8]) | inhibition in vivo at 60 mg/kg (Mus musculus [9])
CCN(CC)C(=O)CCCCC(C)(C)c1cc(O)c2c(c1)OC(C)(C)[C@@H]1CC=C(C)C[C@@H]21 | 13 nM | 0.1 mg/kg | 0.09 mg/kg | 0.4 mg/kg | – | – | – | – | – | –
CC1=CC[C@@H]2[C@@H](C1)c1c(O)cc(C(C)(C)CCCCC(=O)NCCc3ccc(S(N)(=O)=O)cc3)cc1OC2(C)C | 29 nM | > 100 mg/kg | – | > 100 mg/kg | 60% | > 100 mg/kg | – | – | – | –
CCCCCCC(C)(C)c1cc(O)c2c(c1)OC(C)(C)[C@@H]1CC=C(C)C[C@@H]21 | 0.77 nM | 0.04 mg/kg | 0.07 mg/kg | 0.04 mg/kg | – | 0.05 mg/kg | – | – | – | –
CC1=CC[C@@H]2[C@@H](C1)c1c(O)cc(C(C)(C)CCCCC#N)cc1OC2(C)C | 0.36 nM | 0.0047 mg/kg | 0.007 mg/kg | 0.19 mg/kg | – | 0.095 mg/kg | – | – | – | –
CC1=CC[C@@H]2[C@@H](C1)c1c(O)cc(C(C)(C)CCCCC(=O)Nc3ccc(Cl)cc3Cl)cc1OC2(C)C | 18 nM | 14 mg/kg | – | 3.7 mg/kg | – | – | 27% | – | – | –
CC1=CC[C@@H]2[C@@H](C1)c1c(O)cc(C(C)(C)CCCCC(=O)Nc3ccc(Cl)cc3)cc1OC2(C)C | 187 nM | – | – | – | – | – | 39% | 15% | -1.6% | –
CC1=CC[C@@H]2[C@@H](C1)c1c(O)cc(C(C)(C)CCCCC(=O)N(C)C)cc1OC2(C)C | 0.86 nM | 0.031 mg/kg | 0.0015 mg/kg | 0.12 mg/kg | – | – | – | – | – | –
CCCCCc1cc(O)c2c(c1)OC(C)(C)[C@@H]1CCC(C)=C[C@@H]21 [DRONABINOL] | – | 1.4 mg/kg | 1 mg/kg | 1.4 mg/kg | – | 1.5 mg/kg | – | – | – | –
CC1=CC[C@@H]2[C@@H](C1)c1c(O)cc(C(C)(C)CCCCOc3ccc(C#N)cc3)cc1OC2(C)C | 3 nM | 1.15 mg/kg | 0.1 mg/kg | 4.24 mg/kg | – | – | – | – | – | –
CC1=CC[C@@H]2[C@@H](C1)c1c(O)cc(C(C)(C)CCCC(O)C#N)cc1OC2(C)C (stereo not given in full) | 13 nM | 0.11 mg/kg | 0.52 mg/kg | 1.5 mg/kg | – | 1.07 mg/kg | – | – | – | –
CC1=CC[C@@H]2[C@@H](C1)c1c(O)cc(C(C)(C)CCCCCC#N)cc1OC2(C)C | 0.6 nM | 0.01 mg/kg | 0.006 mg/kg | 0.005 mg/kg | – | – | – | – | – | –
CC1=CC[C@@H]2[C@@H](C1)c1c(O)cc(C(C)(C)CCCCC(=O)NCc3ccc(S(N)(=O)=O)cc3)cc1OC2(C)C | 60 nM | – | 31 mg/kg | 37 mg/kg | – | – | – | – | – | 60%
CC1=CC[C@@H]2[C@@H](C1)c1c(O)cc(C(C)(C)CCCCC(=O)NN3CCCCC3)cc1OC2(C)C | 1.2 nM | 0.16 mg/kg | 0.04 mg/kg | 0.17 mg/kg | – | – | – | – | – | –
CC1=CC[C@@H]2[C@@H](C1)c1c(O)cc(C(C)(C)CCCCC(=O)Nc3ccc(S(N)(=O)=O)cc3)cc1OC2(C)C | 19 nM | 3.2 mg/kg | 2.03 mg/kg | 1.7 mg/kg | – | – | – | – | – | –
CC1=CC[C@@H]2[C@@H](C1)c1c(O)cc(C(C)(C)CCCCC(C#N)c3ccccc3)cc1OC2(C)C (stereo not given in full) | 9.2 nM | 1.4 mg/kg | 6.51 mg/kg | 4.2 mg/kg | – | 5.05 mg/kg | – | – | – | –
